Assay outcomes as filed in PubChem BioAssay.
Shown is part of a subset that was picked to be rich in hits.
Fibroblast inh: blocks proliferation of human lung fibroblasts | LL 47 human lung fibroblast viability, ATP luminescence; active compounds read low | viability, % at 10 µM | hit rate 1.1% among 85,000 | AID 719;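 active means viability at or below 50% in the single dose screen; inactive means viability above 50%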;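 further: compound exposure lasted 72 h before the ATP readout; 100% = median luminescence of untreated cell-only wells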
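Benchmarks: Cell-only wells, no compound | Test system: LL 47 human lung fibroblasts, passage 12 or lower | Input: 1,150 cells/well | Measured by: CellTiter-Glo luminescence measuring cellular ATP | Medium: IMEM, 15% FBS supplement | Schedule: Overnight attachment after seeding, then 72 h compound exposure at 37 °C | Doses: Compound addition at 0.1% DMSO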
bCat KO growth: beta-catenin-lacking colon tumor cell growth suppression; viability, % at 10 µM; hit rate 1.5% among 140,000; HCT116 beta-catenin knockout viability, CellTiter-Glo, 60 h; active compounds read low;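 active means viability at or under a set limit, the compound median less 4 SD, cut at about 6% in these data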;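 further: 0% = Hyamine 1622 control at 20 µM and 100% = untreated cell control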
H69AR growth 86K: growth inhibitors of human H69AR lung tumor cells | H69AR lung tumor viability, ATP luminescence, 72 h; active compounds read low | hit rate 6% among 85,000 | viability, % at 10 µM;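 active means viability at or below 40%; inactive means viability above 40%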;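 further: multidrug resistant small cell line overexpressing MRP-1 efflux transporter; 100% = mean luminescence of untreated control wells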
HUVEC inhibit: inhibitors of human endothelial cell proliferation | HUVEC proliferation, CellTiter-Glo luminescence, 72 h; active compounds read low | viability, % at 10 µM (by protocol) | hit rate 1.1% among 86,000 | AID 648;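 active means viability at or below 30%; inactive means viability above 30%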;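 further: 100% = median luminescence of DMSO-only cell control wells on each plate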
HCT116 PTEN-null: suppresses growth of cells with PTEN deletion; hit rate 1.2% among 140,000; AID 827; viability, % at 10 µM; HCT116 PTEN-null viability, CellTiter-Glo, 60 h; active compounds read low;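 active means viability at or below a set limit, 4 SD under the median of all tested compounds, cut at about 3.7% in these data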;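 further: PTEN knockout HCT116 line with beta catenin targeted HCT116 as companion control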
The depositor's hits bear a star; . = not tested or not shown.

SMILES	Fibroblast inh	bCat KO growth	H69AR growth 86K	HUVEC inhibit	HCT116 PTEN-null
COc1ccccc1-c1nnc2n1N=C(c1ccc(O)c(O)c1)CS2	37.5*	19.9	21.4*	50.8	15.3
CNC(=S)N/N=C1\C(=O)c2cccc3cccc1c23	46.0*	2.6*	13.4*	39.1	1.2*
COc1ccc(N2CCN(CC(=O)Nc3cccc(S(=O)(=O)N4CCOCC4)c3)CC2)cc1	.	84.4	.	.	91.0
CC1CCN(S(=O)(=O)c2cn(CC(=O)N3CC(C)CC(C)C3)c(=O)c3ccccc23)CC1 (stereo not drawn)	.	98.9	.	.	92.5
CCNCCOC(c1ccccc1)c1ccccc1	96.7	93.4	89.4	90.3	101.5
COc1ccc(OC(=O)c2cccc([N+](=O)[O-])c2)c(C(=O)/C=C/c2cccs2)c1	93.3	88.1	3.4*	53.1	93.2
N#Cc1ccc(-c2csc(NNC(=O)c3ccc(Br)cc3)n2)cc1	.	2.8*	.	.	4.5
O=S(=O)(Nc1nc2ccccc2nc1N1CCN(c2ccccc2F)CC1)c1ccc(Cl)cc1	101.5	76.6	61.7	57.5	74.3
COc1cc(NC(=O)c2ccco2)c(OC)cc1NC(=O)Nc1ccc(Cl)cc1	109.3	24.1	11.2*	78.0	25.7
CC(C)(C)N1C(=O)Cc2c1nc(N)c1c(N)nc(N3CCCCC3CO)c(C#N)c21 (stereo not drawn)	87.9	74.3	20.4*	74.2	85.8
COCCn1nnnc1C(c1cc2cc(C)ccc2[nH]c1=O)N1CCCCCC1 (stereo not drawn)	103.9	94.7	71.5	97.2	105.8
CCCn1c(C)cc(C(=O)COC(=O)c2ccc[nH]c2=O)c1C	.	88.1	.	.	82.9
O=S(=O)(Nc1cccc2cn[nH]c12)c1ccc(F)cc1	104.1	110.6	107.1	103.5	89.1
COc1ccc(OCC(O)Cn2c(=N)n(CCN3CCCCC3)c3ccccc32)cc1 (stereo not drawn)	63.4	25.6	94.6	40.3	25.7
O=C(CC1(O)C(=O)N(Cc2ccccc2Cl)c2ccccc21)c1ccco1 (stereo not drawn)	95.5	12.1	14.6*	68.2	10.9
COc1cc2c(cc1NC(=O)c1cccnc1)oc1ccccc12	84.5	87.9	35.1*	64.0	85.4
Oc1ccccc1-c1cc(C(F)(F)C(F)F)nc(-c2ccccc2)n1	95.0	97.3	87.7	90.0	88.7
Cc1ccc(C2Nc3ccccc3C(=O)N2Cc2ccco2)cc1 (stereo not drawn)	88.0	32.1	29.8*	84.2	36.9
O=c1[nH]c2cc3c(cc2cc1C(c1nnnn1Cc1ccccc1)N1CCCc2ccccc21)OCO3 (stereo not drawn)	80.3	90.4	21.2*	53.1	86.1
O=C(Nc1ccc(N=Nc2ccccc2)c(NC(=O)C2CCCO2)c1)C1CCCO1 (stereo not drawn)	.	61.0	.	.	48.2
CCOC(=O)C1=C(N)OC2=C(C(=O)CCC2)C1c1ccccc1OCC (stereo not drawn)	102.7	100.0	99.3	109.5	95.4
CCN(CC)CCNc1nc2cc(OC)c(OC)cc2c2nc(-c3ccccc3)nn12	2.7*	1.7*	15.5*	10.8*	1.2*
Cc1noc(/C=C/c2ccco2)c1S(=O)(=O)N1CCC(C(=O)NC(C)c2ccccc2)CC1 (stereo not drawn)	95.5	75.8	12.8*	85.8	77.1
Cc1cc(OCCNCCO)cc(C)c1Cl	102.0	84.6	92.1	87.7	85.5
COc1ccccc1C(c1nnnn1Cc1ccccc1)N1CCN(C2CCCC2)CC1 (stereo not drawn)	90.4	86.2	76.3	88.4	94.0
SMILES	Fibroblast inh	bCat KO growth	H69AR growth 86K	HUVEC inhibit	HCT116 PTEN-null
O=C(Nc1cccc(-c2cnc3ccccc3n2)c1)c1cccc(NC(=O)c2ccco2)c1	34.9*	75.2	8.1*	16.6*	70.9
Nc1nc(SCC(=O)NCc2ccccc2)[nH]c(=O)c1NC(=O)c1ccccc1F	.	87.7	.	.	94.6
COc1ccc(-c2cc(C(F)F)n3ncc(C(=O)N4CCN5CCCC5C4)c3n2)cc1 (stereo not drawn)	96.7	59.1	37.9*	98.0	58.8
C=CCn1c(SCC(=O)c2[nH]c(C)c(C(=O)OCC)c2C)nc2scc(-c3ccc(OC)cc3)c2c1=O	.	1.7*	.	.	1.6*
COc1ccc(N2C(=O)CC(Sc3ncn[nH]3)C2=O)c(OC)c1 (stereo not drawn)	86.5	94.3	1.6*	89.2	104.7
Cc1ccc(C(C#N)c2ccc3c(C(F)(F)F)cc(C(F)(F)F)nc3n2)cc1 (stereo not drawn)	75.2	27.8	23.9*	62.4	19.6
Cc1nc2ccc(S(=O)(=O)NC(C(=O)Nc3nc4ccc(Cl)cc4s3)C(C)C)cc2s1 (stereo not drawn)	96.4	48.8	30.5*	96.3	53.5
CCc1ccc(C(=O)CN2C(=O)NC(C)(CCc3ccccc3)C2=O)cc1 (stereo not drawn)	.	83.5	.	.	86.4
COc1cccc(-c2nc(-c3ccccn3)no2)c1OC	96.1	107.2	94.0	104.2	107.3
CC1CN(C(=S)NC(=O)c2ccco2)CC(C)O1 (stereo not drawn)	.	93.5	.	.	90.0
CCN(CC)CCCNC(CC(=O)Nc1cccc([N+](=O)[O-])c1)C(=O)O (stereo not drawn)	.	91.9	.	.	89.7
CC1=Nc2nc(N3CCCCC3)c(C#N)c3c4c(nc(c23)N1)N(c1ccc(C(C)C)cc1)C(=O)C4	.	71.2	.	.	84.2
CNc1ccc(Br)cc(C(=O)/C=C/c2ccc(OC)cc2)c1=O	.	47.5	.	.	37.3
COCCn1c(N)c(C(=O)NCC2CCCO2)c2nc3ccccc3nc21 (stereo not drawn)	91.0	63.7	58.2	72.1	60.4
Cc1ccc(C(=O)Nc2nc3ccc(S(C)(=O)=O)cc3s2)s1	101.0	87.0	38.4*	84.9	84.5
CN(C)S(=O)(=O)c1ccc(C(=O)NCc2nnc(SCC(=O)Nc3ccc(F)cc3)n2-c2ccc(F)cc2)cc1	.	89.0	.	.	81.8
O=C(COC(=O)c1cc([N+](=O)[O-])ccc1NCc1ccccc1)NC1CCCc2ccccc21 (stereo not drawn)	55.6	71.5	37.5*	72.2	69.5
CCOC(=O)CSC1=C(C#N)C(c2ccc(Cl)cc2)CC(=O)N1 (stereo not drawn)	93.2	97.3	86.4	96.5	90.2
Cc1cc(=O)[nH]c(SCC(=O)Nc2nc(-c3ccccc3)c(-c3ccccc3)o2)n1	.	103.0	.	.	100.2
CCOC(=O)C1CCCN(C(=O)c2cc3c(-c4cccc(OC)c4)nn(C)c3s2)C1 (stereo not drawn)	94.8	33.2	21.7*	72.7	35.1
CCc1ccc(/C=c2\s/c(=C\C(=O)C(C)(C)C)[nH]c2=O)cc1	83.7	46.1	14.1*	47.3	42.8
Cc1ccc(S(=O)(=O)C(C)C(=O)c2ccc3c(c2)OCCO3)cc1 (stereo not drawn)	99.1	100.7	94.9	102.3	102.3
CC(=O)c1cccc(NC(=O)COc2cc3oc(=O)c(CC(C)O)c(C)c3cc2Cl)c1 (stereo not drawn)	.	91.4	.	.	94.2
CN(C)C(=O)COC(=O)c1ccccc1Nc1ccc(SC(F)F)cc1	.	64.4	.	.	60.6
COCCNC(=S)N/N=C(\C)c1ccc(-n2ccnc2)cc1	.	7.6	.	.	6.0
CCN1CCN(c2cc(N3CCc4ccccc4C3)c(F)cc2[N+](=O)[O-])CC1	.	1.0*	.	.	0.5*
CCCc1cc(-c2nc(N)ncc2-c2ccc3c(c2)OCCCO3)c(O)cc1OC	95.2	26.1	28.1*	39.4	21.7
CNc1ncc(Cc2ccccc2)s1	.	85.0	.	.	91.8
O=C(CSc1nnc(-c2cccs2)n1-c1ccccc1)N1CCc2ccccc21	.	.	16.2*	94.8	.
CCOCC(=O)Nc1cccc(OC)c1	95.6	93.4	28.2*	90.6	95.3
